Screening data (PubChem BioAssay)
Shown are actives, neighbours in structure and some others; about 4.6% of the full set was active somewhere.
CHO parental Ca = signal in parental CHO cells, OX1R antagonist counter-screen. parental CHO-K1, ATP-induced calcium, Fluo-8 fluorescence. inhibition, % at 5.6 µM. 0.63% of 330,000 active. AID 463079;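 active = inhibition above that plate's mean sample inhibition plus 3 SD, cut at about 26% in these data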;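 also: 0% = ATP-challenged DMSO wells and 100% = DMSO wells without ATP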
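Material: Parental CHO cells | Reagent: ATP | Compound dosing: Single nominal dose of 5.6 µM per compound | Detection: Intracellular calcium via Fluo-8 no-wash fluorescent dye | Read-out: % inhibition of ATP-induced calcium mobilization | Benchmarks: Low control ATP plus DMSO, high control DMSO only | Replicates: Singlicate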
TAAR1 agonist = human TAAR1 agonism. 0.99% of 360,000 active. CHO RD-HGA16 TAAR1, Fluo-8 calcium fluorescence; vehicle wells 0%, saturating PEA agonist 100%. activation, % at 3 µM. Q96RJ0;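 active = activation above the mean activation of all test compounds in the run plus 3 SD, cut at about 38% in these data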
Target sequence (Q96RJ0 whole entry, looked up): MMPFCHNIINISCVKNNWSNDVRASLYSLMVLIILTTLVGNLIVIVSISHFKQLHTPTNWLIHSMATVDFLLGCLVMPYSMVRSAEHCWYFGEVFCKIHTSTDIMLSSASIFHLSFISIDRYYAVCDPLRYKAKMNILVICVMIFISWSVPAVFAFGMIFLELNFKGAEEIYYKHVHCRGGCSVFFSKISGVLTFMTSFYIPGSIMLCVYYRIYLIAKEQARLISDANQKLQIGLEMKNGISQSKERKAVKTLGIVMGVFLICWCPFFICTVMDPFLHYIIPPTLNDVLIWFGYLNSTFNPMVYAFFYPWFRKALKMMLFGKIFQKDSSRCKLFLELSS
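Repeats: no replicates (n 1) | Material: CHO-derived RD-HGA16 cells with stable Gα16 and human TAAR1 | Technique: Kinetic Fluo-8 calcium fluorescence | Schedule: 17-24 h seeding, 75 min 37 °C dye, 30 min RT | Evaluation: % activation from peak over basal fluorescence ratio, DMSO-to-PEA scaled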
GPR7 antagonist = blocks human GPR7 receptor signaling | P48145 | GPR7-expressing cells, fluorescence antagonist assay | inhibition, % at 4.4 µM | 1.1% of 290,000 active | AID 1861; in the data active = inhibition above about 16%, passing the limit was not always enough;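 also: cells stimulated with the agonist NPW; 0% = agonist with vehicle and 100% = vehicle without agonist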
OX1R antag-1 = human HCRTR1 antagonism; 0.43% of 330,000 active; CHO/OX1R cells, Fluo-8 calcium fluorescence, orexin A; O43613; inhibition, % at 5 µM;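 active = inhibition above its plate's threshold, mean inhibition of all tested compounds on the plate plus 3 SD, cut at about 37% in these data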;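 also: 0% = orexin A challenge wells and 100% = SB-334867-A antagonist wells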
Target sequence (O43613 whole entry, looked up): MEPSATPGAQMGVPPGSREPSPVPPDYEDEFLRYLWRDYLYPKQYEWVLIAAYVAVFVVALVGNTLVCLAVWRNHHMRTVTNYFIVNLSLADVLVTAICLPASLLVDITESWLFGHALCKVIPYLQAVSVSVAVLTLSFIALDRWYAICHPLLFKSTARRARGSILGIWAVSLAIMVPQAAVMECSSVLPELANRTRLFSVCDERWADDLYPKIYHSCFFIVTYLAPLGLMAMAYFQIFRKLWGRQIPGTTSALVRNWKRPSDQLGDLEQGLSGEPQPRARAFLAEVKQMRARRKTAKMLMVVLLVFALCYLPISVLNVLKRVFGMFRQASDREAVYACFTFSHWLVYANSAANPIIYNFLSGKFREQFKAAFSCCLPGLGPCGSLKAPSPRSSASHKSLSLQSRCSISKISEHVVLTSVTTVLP
OX1R antag-2 = blocks the human orexin 1 receptor | AID 485270 | OX1R-expressing cells, FRET antagonist read-out | inhibition, % at 6.6 µM | 1.8% of 330,000 active | O43613; in the data active = inhibition mostly above about 38%, no sharp cut-off; inactive = mostly below about 40%;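 also: 0% = agonist challenge alone and 100% = reference antagonist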
TAAR1 antagonist = human TAAR1 antagonism; 1.5% of 360,000 active; CHO RD-HGA16 TAAR1, Fluo-8 calcium fluorescence, antagonist; AID 624466; inhibition, % at 3 µM;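 active = inhibition above a per-plate cutoff, the mean inhibition of test compounds on that plate plus 3 SD, cut at about 49% in these data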;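 also: 0% = DMSO plus EC80 beta-PEA response and 100% = DMSO alone without agonist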
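System: CHO RD-HGA16 cells bearing hTAAR1. Reagent: EC80 β-phenethylamine stimulus. Schedule: seeding 17-24 h prior, 75-min 37 °C, 30-min RT dye loading. Signal: Fluo-8 intracellular calcium dye fluorescence, real-time kinetic reads. Read-out: % inhibition from peak post-agonist over basal fluorescence ratio. Benchmarks: vehicle wells and EC80 agonist wells. Replicates: n of 1.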
GPR7 antag cf = human GPR7 antagonism, confirmation assay; shares compounds with GPR7 antagonist; GPR7-expressing cells, calcium fluorescence antagonist mode; 52% of 2,400 active; inhibition, % at 4.4 µM; in the data active = inhibition above about 24%;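 also: stimulated with the GPR7 agonist NPW; 0% = agonist plus vehicle and 100% = vehicle alone without agonist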
MCHR1 antag = counter-screen for GPR7 antagonists: antagonists of human MCHR1; shares compounds with GPR7 antagonist; MCHR1-expressing cells, fluorescence antagonist assay; inhibition, % at 4.4 µM; 62% of 2,400 active; AID 2148; in the data active = inhibition above about 22%;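 also: 0% = vehicle with agonist and 100% = vehicle without agonist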
* = called active by the depositor; nt = no result shown.

SMILES	CHO parental Ca	TAAR1 agonist	GPR7 antagonist	OX1R antag-1	OX1R antag-2	TAAR1 antagonist	GPR7 antag cf	MCHR1 antag
Cc1occc1C(=O)NCCCCc1ccccc1	-11.2	1.7	13.0	-17.2	18.7	0.1	nt	nt
CCC[C@@H](CNC)NC[C@H](Cc1ccccc1)NCCCCc1ccccc1	-8.5	4.7	41.1*	-13.2	1.2	14.8	51.0*	71.3*
Cc1ccc(CN2C(=O)CSCC2(C)C(=O)NCc2ccccc2)cc1 (centres undefined)	nt	3.0	nt	nt	nt	-23.7	nt	nt
O=C(Nc1ccc(F)cc1F)NC1CCN(S(=O)(=O)c2ccc(F)cc2)CC1	-9.4	3.1	37.0*	-6.5	4.9	7.0	18.0	6.1
COCCNc1cnn(-c2ccccc2)c(=O)c1Cl	-0.1	3.1	24.1*	-7.7	15.5	-12.2	-4.4	-0.5
CCN(c1ccccc1)S(=O)(=O)c1cc(C(=O)Nc2cccc(Cl)c2)ccc1F	12.0	7.5	26.2*	-1.6	20.6	32.0	9.5	51.0*
CCc1ccc(/C=C2/C(=O)N(C)C(=S)N2CC(=O)OC)s1	-13.6	0.5	26.9*	-22.6	8.8	8.9	1.7	12.7
Cc1ccc(OCC(O)Cn2c(=N)n(CCN3CCCCC3)c3ccccc32)cc1 (centres undefined)	-21.1	8.2	27.5*	-21.2	7.8	3.4	40.9*	38.6*
COC(=O)[C@]12C[C@H](CC(=O)N3CCSCC3)C(=O)N(Cc3ccc4c(c3)OCO4)C1=C[C@H](C(C)(C)C)O[C@@H]2C	nt	-0.1	nt	nt	nt	-16.4	nt	nt
Cc1ccc(-c2noc(CCC(=O)NCCCN3CCN(c4ccc(F)cc4)CC3)n2)cc1	9.8	12.2	5.3	9.3	9.1	10.2	nt	nt
CCCCn1cnc2c(c(-c3ccccc3)c(-c3ccccc3)n2Cc2ccco2)c1=N	-15.5	34.6	32.4*	-17.3	4.3	-13.0	54.4*	96.8*
CCOC(=O)[C@]12CCC=C1N(Cc1ccc(Cl)cc1Cl)C(=O)[C@H](CC(=O)N1CCN(C(=O)c3ccco3)CC1)C2	nt	-2.0	nt	nt	nt	-15.1	nt	nt
CCOc1ccc(NC(=O)Nc2nc(SCC)ns2)cc1	37.1*	5.9	24.7*	-5.3	40.8	17.6	33.5*	65.5*
Cc1noc(C)c1S(=O)(=O)NC(=O)C1(C)CCN1C(=O)C1(c2ccc(Cl)cc2)CCC1 (centres undefined)	nt	-0.2	nt	nt	nt	2.8	nt	nt
O=C(NCC1CCN(C(=O)C(=O)c2cc3ccccc3o2)CC1)c1ccc2c(c1)OCCCO2	nt	-0.3	nt	nt	nt	15.1	nt	nt
Cn1cc(CN2CCCC(C(=O)Nc3cccc(-n4cccn4)c3)C2)cn1 (centres undefined)	-23.6	0.5	0.2	-20.5	1.7	-18.6	nt	nt
C=CCO[C@H]1CN(C(=O)OC)[C@@H](c2ccccc2Br)C[C@H]1OCC=C	nt	-0.4	nt	nt	nt	-7.2	nt	nt
CCOC(=O)[C@@H](C)N1[C@@H](C)[C@H](c2ccccc2)Oc2ccc(Cl)cc2S1(=O)=O	nt	0.4	nt	nt	nt	-42.4	nt	nt
CCOC(=O)c1c(NC(=O)Nc2ccccc2)sc(C)c1C	-29.3	8.0	0.3	-48.9	36.3	27.7	nt	nt
COc1ccccc1NC(=O)Cc1csc(NC(=O)c2ccccc2)n1	-12.1	8.9	7.2	-40.5	29.5	9.3	nt	nt
O=[N+]([O-])c1ccc(N2CCN(C(=S)NCc3ccc(Cl)cc3)CC2)cc1	84.4*	6.3	50.8*	51.2*	31.8	36.0	80.9*	87.1*
COc1ccc(C2C(O)C(c3c[nH]c4ccccc34)=NN2C(=O)CCl)cc1 (centres undefined)	-6.2	2.5	22.4*	-1.9	13.8	15.1	38.7*	46.8*
Cc1[nH]c2ccccc2c1CC(=O)Nc1ccc(Nc2ccncc2)cc1	nt	3.0	nt	nt	nt	-15.8	nt	nt
COc1ccc(NC(=O)CN(C)C(=O)c2cccc(S(=O)(=O)N3CCN(Cc4ccccc4)CC3)c2)cc1	-6.2	nt	35.3*	-19.4	15.2	nt	31.0*	45.9*
O=C(Cc1n[nH]c(=O)c2ccccc12)OCC(=O)c1ccc2c(c1)OCCO2	-19.3	6.0	28.1*	-18.8	24.5	2.2	-9.3	15.0
SMILES	CHO parental Ca	TAAR1 agonist	GPR7 antagonist	OX1R antag-1	OX1R antag-2	TAAR1 antagonist	GPR7 antag cf	MCHR1 antag
COc1cccc2sc3ccc(C#Cc4ccc(N)cc4)cc3c(=O)c12	-13.9	7.0	-11.2	-15.6	29.7	41.4	nt	nt
COc1cccc(C(=O)Nc2ccc(NC(C)=O)cc2)c1	-2.2	3.4	-3.0	3.6	3.2	3.9	nt	nt
S=C(NCc1ccccc1)Nc1ccc(Cl)cc1	12.7	6.8	21.2*	11.1	13.4	32.3	18.5	42.9*
Clc1ccccc1/C=C/c1ccnc2ccccc12	-38.6	14.7	7.1	-31.6	19.6	6.8	-5.6	13.3
Cc1ccc(-c2noc(CN(C(=O)c3ccc4c(c3)OCO4)C(C)C)n2)cc1	-17.0	-0.9	15.4	-19.9	15.8	-5.1	nt	nt
O=C1/C(=C/c2ccc(O)c(O)c2)SC(=S)N1Nc1ccccc1	nt	nt	-3.7	nt	nt	nt	nt	nt
CCCCNC(=O)c1nc(C2CCN(S(=O)(=O)c3c(F)cccc3F)CC2)oc1-c1cccc(C(F)(F)F)c1	nt	0.6	nt	nt	nt	-7.5	nt	nt
CC(=C\c1ccccc1)/C=C1/SC(=S)N(CCCC(=O)O)C1=O	nt	3.3	39.0*	nt	nt	-16.0	19.5	17.2
Cc1ccc(CC(=O)N2CCN(c3ccc([N+](=O)[O-])cc3)CC2)cc1	17.0	-0.7	39.5*	-7.9	34.8	3.7	42.6*	40.6*
CN(NS(=O)(=O)c1ccccc1)c1nc2ccccc2nc1C(F)(F)F	-15.0	5.5	-4.2	-2.9	41.9	-10.0	nt	nt
O=C(CSc1nnc(Cc2ccccc2)n1Cc1ccco1)NC1CCCC1	-12.1	4.7	33.1*	-15.4	9.8	-7.2	26.2*	13.5
CCS(=O)(=O)N(C)C[C@@H]1OCc2ccccc2-c2c(n(C)c3ccccc23)C(=O)N([C@H](C)CO)C[C@@H]1C	nt	4.4	nt	nt	nt	-25.1	nt	nt
COCCNc1nc2cc(-c3ccc(C)cc3)sc2c(=O)n1C	nt	-0.3	nt	nt	nt	-24.0	nt	nt
CC(=O)c1c(C)[nH]c(C(=O)Nc2cccc(C(F)(F)F)c2)c1C	37.4*	9.0	33.1*	44.8*	70.3*	9.2	4.4	59.0*
COc1ccc(CCNC(=O)COC(=O)c2ccc(N3CCCC3=O)cc2)cc1	-17.5	2.6	-9.3	-8.5	26.1	8.7	nt	nt
